Assays:
[1] = tested on: Cavia porcellus; test: Effect on thromboxane synthetase activity on ex vivo platelet aggregation induced by PGE-2 at 50 mg/kg expressed as percent increase; assay type: functional
Method in brief: (§1)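 Fasted male or female guinea pigs (250–300 g, five per group) dosed orally in normal saline or saline with 0.2% (carboxymethyl)cellulose/1.0% Tween 80; controls given vehicle. Under ether, cardiac blood collected into 3.8% citrate. PRP adjusted to […] and aggregation induced by ADP (second wave) or AA, read by absorbance aggregometry. PGE2 and TXB2 measured by RIA.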

[2] = tested on: Cavia porcellus; test: Effect on thromboxane synthetase activity on ex vivo platelet aggregation induced by PGE-2 at 100 mg/kg expressed as percent increase; assay type: functional; method in brief: as §1
[3] = Effect on thromboxane synthetase activity on in vitro platelet aggregation induced by AA at 10e -5 M expressed as percent increase in PGE-2; assay type: functional, Homo sapiens
Method in brief: (§2)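 Human citrated PRP adjusted to 200 000 […], compound at 10^-5 M final in saline/10% ethylene glycol, incubated at 37 °C. Aggregation induced with arachidonic acid 0.6 mM and read by Born absorbance aggregometry. PGE2 and TXB2 in the aggregated samples measured by radioimmunoassay. n = 5.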

[4] = Effect on PGI-2 release from rat aortic tissue at a final concentration of 10e -4 for an incubation time of 10 minutes; assay type: functional
Method in brief: (§3)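 Female Wistar rats (200–220 g) received heparin 200 IU/kg ip and were killed 10 min later. Aortic pieces of about 25 mm² were washed in ice-cold oxygenated Krebs–Henseleit buffer, then incubated in 1 mL buffer at 37 °C. Compound at 10^-4 M final was added 10 min before tissue transfer. PGI2 release was read as antiaggregatory activity of the incubate on ADP (2×10^-6 M)-induced human PRP aggregation and by 6-keto-PGF1α RIA. n = 4.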

[5] = Effect on PGI-2 release from rat aortic tissue at a final concentration of 10e -4 for an incubation time of 25 minutes; assay type: functional; method in brief: as §3
[6] = Effect on PGI-2 release from rat aortic tissue at a final concentration of 10e -4 for an incubation time of 30 minutes; assay type: functional; method in brief: as §3
[7] = Effect on PGI-2 release from rat aortic tissue at a final concentration of 10e -4 for an incubation time of 35 minutes; assay type: functional; method in brief: as §3
[8] = biological target: T1, Thromboxane-A synthase (Homo sapiens) (UniProt P24557); test: Effect on thromboxane synthetase activity on ex vivo platelet aggregation induced by TXB2 at 100 mg/kg expressed as percent increase; assay type: functional, organism-based; design: dose 100 mg/kg; details: Cavia porcellus; method in brief: as §1
T1 sequence (whole entry): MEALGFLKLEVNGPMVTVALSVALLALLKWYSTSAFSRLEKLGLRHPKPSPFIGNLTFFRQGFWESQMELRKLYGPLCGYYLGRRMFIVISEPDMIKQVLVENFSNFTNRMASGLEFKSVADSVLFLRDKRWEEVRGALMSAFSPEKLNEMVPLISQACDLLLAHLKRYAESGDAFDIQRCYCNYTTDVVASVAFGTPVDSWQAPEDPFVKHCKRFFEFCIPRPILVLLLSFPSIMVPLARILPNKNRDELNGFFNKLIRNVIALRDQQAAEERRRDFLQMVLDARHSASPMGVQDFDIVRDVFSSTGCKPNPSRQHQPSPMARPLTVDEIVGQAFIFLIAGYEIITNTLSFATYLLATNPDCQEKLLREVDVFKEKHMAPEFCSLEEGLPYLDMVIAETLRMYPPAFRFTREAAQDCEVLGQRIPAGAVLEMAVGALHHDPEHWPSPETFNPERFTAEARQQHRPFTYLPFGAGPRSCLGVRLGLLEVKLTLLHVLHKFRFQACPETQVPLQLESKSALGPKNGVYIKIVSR

[9] = biological target: T1, Thromboxane-A synthase (Homo sapiens); test: Effect on thromboxane synthetase activity on ex vivo platelet aggregation induced by TXB2 at 50 mg/kg expressed as percent increase; assay type: functional, organism-based; design: dose 50 mg/kg; details: Cavia porcellus; method in brief: as §1
[10] = biological target: T1, Thromboxane-A synthase (Homo sapiens); test: Effect on thromboxane synthetase activity on in vitro platelet aggregation induced by AA at 10e -5 M expressed as percent […] in TXB2; assay type: functional; method in brief: as §2
[11] = tested on: Rattus norvegicus; test: Antihypertensive activity in spontaneously hypertensive rats (SHR) measured by percentage fall in arterial pressure (AP) at 25 mg/kg administered perorally at 3 h; assay type: functional, Artery; details: route oral
Method in brief: (§4)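 Oral dosing at 2.5 mL/kg to unanesthetized male and female Okamoto-strain SHR (8 weeks old, 300–350 g, systolic pressure ≥190 mmHg, heart rate 400–650 beats/min), five per dose. Vehicle was normal saline or saline with 0.2% (carboxymethyl)cellulose and 1.0% Tween 80. AP measured on the tail by mechanical transduction at set times; expressed as percentage fall from control.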

[12] = tested on: Rattus norvegicus; test: Antihypertensive activity in spontaneously hypertensive rats (SHR) measured by percentage fall in arterial pressure (AP) at 25 mg/kg administered perorally at 5 h; assay type: functional, Artery; details: route oral; method in brief: as §4
[13] = tested on: Rattus norvegicus; test: Antihypertensive activity in spontaneously hypertensive rats (SHR) measured by percentage fall in arterial pressure (AP) at 5 mg/kg administered intraperitoneally at 1 h; assay type: functional, Artery; details: route intraperitoneal
Method in brief: (§5)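 Unanesthetized Okamoto-strain SHR, male and female, 8 weeks old, 300–350 g, systolic pressure ≥190 mmHg, heart rate 400–650 beats/min; five animals per dose. Given ip at 2.5 mL/kg, dissolved or suspended in normal saline or saline with 0.2% (carboxymethyl)cellulose and 1.0% Tween 80. Tail AP and CR recorded by mechanical transduction at set times; reported as percentage fall from control.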

[14] = tested on: Rattus norvegicus; test: Antihypertensive activity in spontaneously hypertensive rats (SHR) measured by percentage fall in arterial pressure (AP) at 5 mg/kg administered intraperitoneally at 24 h; assay type: functional, Artery; details: route intraperitoneal; method in brief: as §5
[15] = tested on: Rattus norvegicus; test: Antihypertensive activity in spontaneously hypertensive rats (SHR) measured by percentage fall in arterial pressure (AP) at 5 mg/kg administered intraperitoneally at 5 h; assay type: functional, Artery; details: route intraperitoneal; method in brief: as §5
[16] = tested on: Rattus norvegicus; test: Antihypertensive activity in spontaneously hypertensive rats (SHR) measured by percentage fall in arterial pressure (AP) at 25 mg/kg administered intraperitoneally at 5 h; assay type: functional, Artery; details: route intraperitoneal; method in brief: as §5
[17] = tested on: Rattus norvegicus; test: Antihypertensive activity in spontaneously hypertensive rats (SHR) measured by percentage fall in arterial pressure (AP) at 25 mg/kg administered perorally at 1 h; assay type: functional, Artery; details: route oral; method in brief: as §4
[18] = tested on: Rattus norvegicus; test: Antihypertensive activity in spontaneously hypertensive rats (SHR) measured by percentage fall in cardiac rhythm (CR) at 1 mg/kg administered intraperitoneally at 3 h; assay type: functional, Heart; details: route intraperitoneal; method in brief: as §5
[19] = tested on: Rattus norvegicus; test: Antihypertensive activity in spontaneously hypertensive rats (SHR) measured by percentage fall in cardiac rhythm (CR) at 1 mg/kg administered intraperitoneally at 5 h; assay type: functional, Heart; details: route intraperitoneal; method in brief: as §5
[20] = tested on: Rattus norvegicus; test: Antihypertensive activity in spontaneously hypertensive rats (SHR) measured by percentage fall in cardiac rhythm (CR) at 25 mg/kg administered intraperitoneally at 1 h; assay type: functional, Heart; details: route intraperitoneal; method in brief: as §5
[21] = tested on: Rattus norvegicus; test: Antihypertensive activity in spontaneously hypertensive rats (SHR) measured by percentage fall in cardiac rhythm (CR) at 25 mg/kg administered perorally at 3 h; assay type: functional, Heart; details: route oral
Method in brief: (§6)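 Conscious SHR (Okamoto strain), 8 weeks old, male and female, 300–350 g, systolic BP ≥190 mmHg, CR 400–650 beats/min. Given ip or po at 2.5 mL/kg in normal saline or saline with 0.2% (carboxymethyl)cellulose and 1.0% Tween 80. Tail AP and CR recorded by mechanical transduction at 1, 3, 5 and 24 h, five animals per dose. Effect expressed as % fall versus control.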

[22] = tested on: Rattus norvegicus; test: Antihypertensive activity in spontaneously hypertensive rats (SHR) measured by percentage fall in cardiac rhythm (CR) at 25 mg/kg administered perorally at 5 h; assay type: functional, Heart; details: route oral; method in brief: as §6
[23] = tested on: Rattus norvegicus; test: Antihypertensive activity in spontaneously hypertensive rats (SHR) measured by percentage fall in cardiac rhythm (CR) at 5 mg/kg administered intraperitoneally at 1 h; assay type: functional, Heart; details: route intraperitoneal; method in brief: as §6
[24] = tested on: Rattus norvegicus; test: Antihypertensive activity in spontaneously hypertensive rats (SHR) measured by percentage fall in cardiac rhythm (CR) at 5 mg/kg administered intraperitoneally at 24 h; assay type: functional, Heart; details: route intraperitoneal; method in brief: as §6
[25] = tested on: Rattus norvegicus; test: Antihypertensive activity in spontaneously hypertensive rats (SHR) measured by percentage fall in cardiac rhythm (CR) at 5 mg/kg administered intraperitoneally at 3 h; assay type: functional, Heart; details: route intraperitoneal; method in brief: as §6
[26] = tested on: Rattus norvegicus; test: Antihypertensive activity in spontaneously hypertensive rats (SHR) measured by percentage fall in cardiac rhythm (CR) at 5 mg/kg administered intraperitoneally at 5 h; assay type: functional, Heart; details: route intraperitoneal; method in brief: as §6
[27] = tested on: Rattus norvegicus; test: Antihypertensive activity in spontaneously hypertensive rats (SHR) measured by percentage fall in cardiac rhythm (CR) at 1 mg/kg administered intraperitoneally at 1 h; assay type: functional, Heart; details: route intraperitoneal; method in brief: as §5
[28] = tested on: Rattus norvegicus; test: Antihypertensive activity in spontaneously hypertensive rats (SHR) measured by percentage fall in cardiac rhythm (CR) at 25 mg/kg administered intraperitoneally at 24 h; assay type: functional, Heart; details: route intraperitoneal; method in brief: as §5
[29] = tested on: Rattus norvegicus; test: Antihypertensive activity in spontaneously hypertensive rats (SHR) measured by percentage fall in cardiac rhythm (CR) at 25 mg/kg administered intraperitoneally at 3 h; assay type: functional, Heart; details: route intraperitoneal; method in brief: as §5
[30] = tested on: Rattus norvegicus; test: Antihypertensive activity in spontaneously hypertensive rats (SHR) measured by percentage fall in cardiac rhythm (CR) at 25 mg/kg administered intraperitoneally at 5 h; assay type: functional, Heart; details: route intraperitoneal; method in brief: as §6
[31] = tested on: Rattus norvegicus; test: Antihypertensive activity in spontaneously hypertensive rats (SHR) measured by percentage fall in cardiac rhythm (CR) at 25 mg/kg administered perorally at 1 h; assay type: functional, Heart; details: route oral; method in brief: as §6
[32] = tested on: Rattus norvegicus; test: Antihypertensive activity in spontaneously hypertensive rats (SHR) measured by percentage fall in arterial pressure (AP) at 1 mg/kg administered intraperitoneally at 3 h; assay type: functional, Artery; details: route intraperitoneal; method in brief: as §5
[33] = tested on: Rattus norvegicus; test: Antihypertensive activity in spontaneously hypertensive rats (SHR) measured by percentage fall in arterial pressure (AP) at 25 mg/kg administered intraperitoneally at 1 h; assay type: functional, Artery; details: route intraperitoneal; method in brief: as §5
[34] = tested on: Rattus norvegicus; test: Antihypertensive activity in spontaneously hypertensive rats (SHR) measured by percentage fall in arterial pressure (AP) at 25 mg/kg administered intraperitoneally at 24 h; assay type: functional, Artery; details: route intraperitoneal; method in brief: as §5
[35] = tested on: Rattus norvegicus; test: Antihypertensive activity in spontaneously hypertensive rats (SHR) measured by percentage fall in arterial pressure (AP) at 25 mg/kg administered intraperitoneally at 3 h; assay type: functional, Artery; details: route intraperitoneal; method in brief: as §5
[36] = tested on: Rattus norvegicus; test: Antihypertensive activity in spontaneously hypertensive rats (SHR) measured by percentage fall in arterial pressure (AP) at 5 mg/kg administered intraperitoneally at 3 h; assay type: functional, Artery; details: route intraperitoneal; method in brief: as §5

CC(=O)Oc1ccccc1C(=O)O [ASPIRIN]
Increase [1]: 0%
Increase [2]: 0%
Increase [3]: 0%
Inhibition [4]: 80%
Inhibition [5]: 80%
Inhibition [6]: 80%
Inhibition [7]: 80%
inhibition [8]: 100%
inhibition [9]: 100%
inhibition [10]: 100%

Br.Br.NNc1[nH]ncc2c3cc(O)ccc3nc1-2
Decrease in AP [11]: 27%
Decrease in AP [12]: 8%
Decrease in AP [13]: 27%
Decrease in AP [14]: 6%
Decrease in AP [15]: 10%
Decrease in AP [16]: 63%
Decrease in AP [17]: 29%
Decrease in CR [18]: 13%
Decrease in CR [19]: 19%
Decrease in CR [20]: 19%
Decrease in CR [21]: 24%
Decrease in CR [22]: 8%
Decrease in CR [23]: 64%
Decrease in CR [24]: 28%
Decrease in CR [25]: 30%
Decrease in CR [26]: 24%
Decrease in CR [27]: 22%
Decrease in CR [28]: 18%
Decrease in CR [29]: 16%
Decrease in CR [30]: 44%
Decrease in CR [31]: 17%
Decrease in AP [32]: -6%
Decrease in AP [33]: 70%
Decrease in AP [34]: 28%
Decrease in AP [35]: 67%
Decrease in AP [36]: 16%

— ChEMBL document CHEMBL1123757, “Selective thromboxane synthetase inhibitors and antihypertensive agents. New derivatives of 4-hydrazino-5H-pyridazino[4,5-b]indole, 4-hydrazinopyridazino[4,5-a]indole, and related compounds” (J Med Chem, 1987)
